Consider two molecules from ChEMBL document CHEMBL3769308, “Melanin-Concentrating Hormone Receptor 1 Antagonists Lacking an Aliphatic Amine: Synthesis and Structure-Activity Relationships of Novel 1-(Imidazo[1,2-a]pyridin-6-yl)pyridin-2(1H)-one Derivatives” (J Med Chem, 2016).

Data set [1] relates to Rattus norvegicus. The experiment in a line: Anorectic activity in diet-induced obese F344/jcl rat assessed as inhibition of cumulative food intake at 1 mg/kg, po qd administered through repeated dosing for 2 weeks measured during 2 weeks of dosing relative to vehicle-treated control. As to conditions: 336 h. The class given is functional. The procedure, abridged: (§1)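 Male DIO F344/Jcl rats (45 weeks old) on high-fat diet since 5 weeks of age, singly housed, habituated to oral dosing with tap water, grouped by day−1 food intake and body weight. Once-daily oral dosing in 0.5% methylcellulose at 2 mL/kg for 2 weeks, 1−3 h before dark onset, 6 rats/group. Food intake measured every 2 or 3 days; body weight change as % of initial.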

Data set [2] deals with Rattus norvegicus. The data set is described as follows: Antiobesity activity in diet-induced obese F344/jcl rat assessed as reduction in body weight at 1 mg/kg, po qd administered through repeated dosing for 2 weeks measured during 2 weeks of dosing relative to vehicle-treated control. Type of data set: functional. Further details: scale not given: the % may be the effect or the level left. The procedure, abridged:
as §1

Data set [3] is filed under the species Rattus norvegicus. The data set is described as follows: animal or person. Particulars: F344/jcl, po, 48 h, read-out: INH.
The nature of data set [4]: Unbound fraction in po dosed diet-induced obese F344/jcl rat plasma. Type of data set: ADME, organism-based.
Data set [5] is filed under the species Rattus norvegicus. The data set is described as follows: animal or person. Particulars: F344/jcl, po, 336 h, read-out: INH.
Data set [6] can be described thus: Tmax in Sprague-Dawley rat at 1 mg/kg, po administered through cassette dosing by LC/MS/MS analysis. Particulars: in vivo. The class given is ADME, organism-based.
The nature of data set [7]: Plasma concentration in diet-induced obese F344/jcl rat at 10 mg/kg, po administered on day 1 measured 24 hrs post dose. The class given is ADME, organism-based. The procedure, abridged: (§2)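 From the DIO F344 rat 2-day feeding study (oral, 0.5% methylcellulose): plasma and brain concentrations taken 24 h after the day-1 dose; brain/plasma ratio from these.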
A short description of data set [8]: Lipophilicity, log D of the compound at pH 7.4. The class given is physicochemical. As to conditions: buffer. Put shortly:
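Chromatographic HPLC method with UV detection, estimating octanol/buffer partition at pH 7.4.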

The target in data set [9] is T1, Melanin-concentrating hormone receptor 1 (Homo sapiens, UniProt Q99705). The class given is functional, cell-based, CHO.
T1 sequence (Q99705 whole entry, the tested form may be a part): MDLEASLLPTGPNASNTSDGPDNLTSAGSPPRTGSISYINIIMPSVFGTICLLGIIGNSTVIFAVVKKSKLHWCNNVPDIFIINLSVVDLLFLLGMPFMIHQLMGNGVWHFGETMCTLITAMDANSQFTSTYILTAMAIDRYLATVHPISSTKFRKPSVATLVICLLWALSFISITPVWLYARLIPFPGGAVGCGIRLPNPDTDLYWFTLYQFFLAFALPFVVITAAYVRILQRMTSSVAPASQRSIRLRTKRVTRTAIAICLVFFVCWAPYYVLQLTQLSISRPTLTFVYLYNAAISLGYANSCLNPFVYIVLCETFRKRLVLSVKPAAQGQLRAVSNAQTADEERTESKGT
Data set [10] deals with T1, Melanin-concentrating hormone receptor 1. The experiment in a line: Displacement of [125I]-MCH (4 to19 residues) from human MCHR1 expressed in CHO cell membranes after 1 hr by liquid scintillation counting analysis. Put shortly: (§3)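 Membranes from MCHR1-expressing CHO cells, homogenized in NaHCO3/EDTA with protease inhibitors, 100000g pellet held at 2 mg/mL protein in 20 mM Tris-HCl pH 7.5, 5 mM EDTA, protease inhibitors.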
On the technique in general: Loss of bound radioactivity is the signal in a displacement assay; it reports binding, not function.

Data set [11] has as its system Rattus norvegicus. The data set is described as follows: Antiobesity activity in diet-induced obese F344/jcl rat assessed as reduction in body weight at 3 mg/kg, po qd administered through repeated dosing for 2 weeks measured during 2 weeks of dosing relative to vehicle-treated control. Further details: scale not given: the % may be the effect or the level left. The class given is functional. The procedure, abridged: (§4)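 Male DIO F344/Jcl rats (45 weeks old, high-fat diet), habituated and grouped as for feeding study; once-daily oral dosing in 0.5% methylcellulose at 2 mL/kg for 2 weeks, 1–3 h before dark onset after weighing, n = 6. Body weight change as percent of initial weight, compared with vehicle.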

Data set [12] deals with Mus musculus. The experiment in a line: Effect on food intake in MCHR-deficient high fat diet fed mouse at 10 to 30 mg/kg, po administered for 3 days measured during 3 days of dosing. As to conditions: in vivo, 72 h. Type of data set: ADME, organism-based. Put shortly: (§5)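 Male MCHR1-deficient and wild-type littermate mice (45 weeks old) on high-fat diet D12451 from 5 weeks, singly housed, acclimated with 0.5 mL tap water dosing, grouped by day −3 to −1 intake and day −1 weight. Oral vehicle (0.5% methylcellulose) or suspension at 10 mL/kg for 3 days, n = 5–6; cumulative 3-day intake; Williams test.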

Data set [13] can be described thus: Cmax in Sprague-Dawley rat at 1 mg/kg, po administered through cassette dosing by LC/MS/MS analysis. As to conditions: in vivo. Type of data set: ADME, organism-based. Further details: dose 1 mg/kg, route oral.
Data set [14] concerns Plasma. The experiment in a line: Free plasma concentration in diet-induced obese F344/jcl rat at 3 mg/kg, po administered on day 1 measured 24 hrs post dose. The class given is ADME, organism-based. As to conditions: in vivo. The procedure, abridged:
(§6)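 Plasma level 24 h after day-1 oral dose in DIO F344 rats multiplied by the free fraction measured in DIO rat plasma to give free concentration.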

Data set [15] is described as follows: Drug uptake in diet-induced obese F344/jcl rat brain at 10 mg/kg, po administered on day 1 measured 24 hrs post dose. Type of data set: ADME, organism-based. Put shortly: as §2
A short description of data set [16]: Plasma concentration in diet-induced obese F344/jcl rat at 3 mg/kg, po administered on day 1 measured 24 hrs post dose. The class given is ADME, organism-based. Put shortly:
as §2

The nature of data set [17]: Oral bioavailability in Sprague-Dawley rat at 1 mg/kg, administered through cassette dosing by LC/MS/MS analysis. The class given is ADME, organism-based. As to conditions: in vivo.
Data set [18] is described as follows: Ratio of drug level in brain to plasma in diet-induced obese F344/jcl rat at 3 mg/kg, po administered on day 1 measured 24 hrs post dose. The class given is ADME, organism-based. As to conditions: read-out: BPR. The procedure, abridged:
as §2

Data set [19] is described as follows: Total clearance in Sprague-Dawley rat at 0.1 mg/kg, iv administered through cassette dosing by LC/MS/MS analysis. Type of data set: ADME, organism-based. As to conditions: in vivo. Put shortly: (§7)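 Nonfasted male SD rats (8 weeks old, n = 3) given 0.1 mg/kg iv by cassette dosing; plasma deproteinized with acetonitrile, centrifuged, and supernatant concentrations measured by LC/MS/MS.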

Another data set deals with HepG2. The data set is described as follows: Induction of phospholipidosis in human HepG2 cells at 0.6 to 20 uM after 24 hrs by NBD-PE-based fluorometric analysis. Type of data set: cell-based. Particulars: hepg2, 24 h. The procedure, abridged:
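HepG2 cells in DMEM with 5% FBS, precultured 24 h, then exposed 24 h at 37 °C to 60 μM NBD-PE medium plus compound medium (0.6 or 20 μM, added 1:1); amiodarone 10 μM final as reference. NBD-PE uptake fluorescence (ex 485/em 538), blank subtracted, expressed relative to amiodarone; maximum value taken.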

Data set [20] has as its system Rattus norvegicus. The experiment in a line: Antiobesity activity in diet-induced obese F344/jcl rat assessed as reduction in body weight at 10 mg/kg, po qd administered through repeated dosing for 2 weeks measured during 2 weeks of dosing relative to vehicle-treated control. Type of data set: functional. Further details: scale not given: the % may be the effect or the level left. The procedure, abridged: as §4

Data set [21] concerns the target Melanin-concentrating hormone receptor 1 (Rattus norvegicus, UniProt P97639). The experiment in a line: Displacement of [125I]-MCH (4 to 19 residues) from rat MCHR1 expressed in CHO cell membranes after 1 hr by liquid scintillation counting analysis. Put shortly: as §3
The subject of data set [22] is Mus musculus. The data set is described as follows: Anorectic activity in po dosed high fat diet fed wild type mouse assessed as reduction of food intake administered for 3 days measured during 3 days of dosing. The class given is functional, organism-based. The procedure, abridged: as §5
Data set [23] is described as follows: AUC (0 to 8 hrs) in Sprague-Dawley rat at 1 mg/kg, po administered through cassette dosing by LC/MS/MS analysis. The class given is ADME, organism-based. Further details: time < 8 hr, dose 1 mg/kg, route oral. As to conditions: in vivo.
The species named for data set [24] is Rattus norvegicus. The data set is described as follows: animal or person. Particulars: F344/jcl, po, 48 h, read-out: INH. This is another data set of the same source.
Data set [25] in a line: Volume of distribution at steady state in Sprague-Dawley rat at 0.1 mg/kg, iv by LC/MS/MS analysis. As to conditions: in vivo, read-out: Vdss. The class given is ADME, organism-based. The procedure, abridged:
as §7

Data set [26] concerns Plasma. The experiment in a line: Free plasma concentration in diet-induced obese F344/jcl rat at 10 mg/kg administered after 24 hrs in day 1. The class given is ADME, organism-based. Particulars: in vivo. Put shortly: as §6
Data set [27] is filed under the species Rattus norvegicus. The data set is described as follows: animal or person. As to conditions: F344/jcl, po, 336 h, read-out: INH. This is another data set of the same source.
A short description of data set [28]: Drug uptake in diet-induced obese F344/jcl rat brain at 3 mg/kg, po administered on day 1 measured 24 hrs post dose. The class given is ADME, organism-based. As to conditions: read-out: Drug uptake. Put shortly: as §2
The nature of data set [29]: Ratio of drug level in brain to plasma in diet-induced obese F344/jcl rat at 10 mg/kg, po administered on day 1 measured 24 hrs post dose. Particulars: read-out: BPR. Type of data set: ADME, organism-based. Put shortly:
as §2

A word on the fraction unbound: it is the share of the substance not bound to proteins or other matrix. What is called Tmax is the time from dosing to the highest level. The term logD denotes the decadic logarithm of the distribution of all forms, ionised or not, between an organic phase and buffer at a given pH. The term IC50 denotes the concentration that gives 50% inhibition. The term Cmax denotes the peak of the concentration-time curve. By bioavailability is commonly meant the share of a dose that reaches the circulation, judged against a reference dose that is usually intravenous. One may read the clearance as the volume of plasma or blood freed of the substance per unit of time. Broadly, the AUC(0-t) is exposure summed from dosing to a finite time, without extrapolation to infinity.

Molecules are shown by their SMILES.

Melanin-concentrating hormone receptor 1 (Rattus norvegicus, UniProt P97639), sequence (P97639 whole entry, the tested form may be a part): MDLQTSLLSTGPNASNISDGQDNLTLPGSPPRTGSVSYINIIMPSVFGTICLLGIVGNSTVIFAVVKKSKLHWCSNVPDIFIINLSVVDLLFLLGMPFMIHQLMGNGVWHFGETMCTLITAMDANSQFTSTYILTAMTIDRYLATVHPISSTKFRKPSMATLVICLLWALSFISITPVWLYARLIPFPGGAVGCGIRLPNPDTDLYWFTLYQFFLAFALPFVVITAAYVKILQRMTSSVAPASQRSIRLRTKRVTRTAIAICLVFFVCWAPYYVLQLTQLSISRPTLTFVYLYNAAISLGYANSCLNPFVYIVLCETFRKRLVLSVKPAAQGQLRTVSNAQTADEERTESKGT

For `CC(C)CC(N(C)C)C1(c2ccc(Cl)cc2)CCC1` (stereo not given) [SIBUTRAMINE], the inhibition in vivo at 1 mg/kg with Rattus norvegicus [1] worked out at 21.5%. For the same molecule, in the data set with Rattus norvegicus [2], the Activity is listed as 3.4%.
As to `Cc1c(C2CC2)nc2ccc(-n3ccc(OCc4ccc(Cl)cc4)cc3=O)cn12`, the inhibition in vivo at 10 mg/kg in the data set filed under Rattus norvegicus [3] turned out to be 29.6%; in the data set filed under Rattus norvegicus [5] it was 36.2%. Also, the fraction unbound in [4] worked out at 0.02. Further, the Tmax in data set [6] came out at 2 h. Besides, the concentration at 24 h was found to be 1350 ng/mL in data set [7], 841 ng/g in data set [15], 351 ng/mL in data set [16] and 218 ng/g in data set [28]. In data set [8], the logD came to 3.2. For the same molecule, the results for the IC50 in data set [9], in data set [10] and in data set [21] were 23 nM, 26 nM and 20 nM, respectively. Moreover, the Activity is 3.7% with Rattus norvegicus [11]; “Non-toxic” in the data set on Mus musculus [12]; “Non-toxic” with HepG2; 8.6% in the data set on Rattus norvegicus [20]; “Dose-dependent effect” with Mus musculus [22]. Further, the peak level in data set [13] (Cmax) was 313 ng/mL. Further, the results for the “Cp(f)” value with Plasma [14] and in the data set on Plasma [26] were 17.2 nM and 66.5 nM, respectively. Besides, the bioavailability in data set [17] came out at 58%. For the same molecule, the Kp at 24 h in data set [18] was 0.61; in [29] it was 0.62. Also, in [19], the clearance is 5.2 mL/min/kg. In [23], this molecule came in with an AUC(0-t) at 8 h of 1880 ng·h/mL. Further, the figures for the inhibition in vivo at 3 mg/kg in the data set listed under Rattus norvegicus [24] and in the data set listed under Rattus norvegicus [27] were 15% and 15.4%, respectively. In data set [25], the Vd stood at 1.05 L/kg.
